Results on 37 compounds are retold here after ChEMBL document CHEMBL1129463, “Discovery of 1,5-benzodiazepines with peripheral cholecystokinin (CCK-A) receptor agonist activity (II): Optimization of the C3 amino substituent” (J Med Chem, 1996).

Molecules are shown by their SMILES. Calls of active or inactive are those of the source. The calls are words filed in the database; no cut-off is given here.

Test [1] is filed under the species Cavia porcellus. Nature of the test: In vitro functional activity on the isolated guinea pig gallbladder. More on the design: concentration or dose not given beside the values.
Test [2] is filed under the species Cavia porcellus. The experiment in a line: In vitro Functional activity on the isolated guinea pig gallbladder following incubation at 1 micro M percent contraction normalized to that for CCK-8. In a few lines:
(§1)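 Contraction is expressed as percent of the CCK-8 (1 μM) response. Non-contracting compounds were tested for antagonism against a CCK-8 curve (10⁻¹¹ to 10⁻⁶ M).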

The subject of test [3] is Mus musculus. Nature of the test: Compound was tested in vivo Percent Maximal response activity in mouse gallbladder emptying assay at dose of 1 nmol/kg ip.
The subject of test [4] is Rattus norvegicus. The experiment in a line: Compound was tested in vivo for its Percent Maximal anorectic potency in rats at dose of 0.5 umol/kg ip.
Test [5] relates to Rattus norvegicus. The experiment in a line: Compound was tested in vivo for its anorectic potency in rats at dose of 0.5 umol/kg ip.
For test [6], the system named is Rattus norvegicus. The experiment in a line: Compound was tested in vivo for its Percent Maximal anorectic potency in rats at dose of 10 umol/kg po; ia = Inactive.
Test [7] is filed under the species Cavia porcellus. Nature of the test: Maximum contractile response at 30 uM, normalized to CCK-8 (1 uM). The test is classed as functional.
Test [8] relates to Mus musculus. Nature of the test: Compound was tested in vivo for its activity in mouse gallbladder emptying assay at dose of 0.1 umol/kg ip. The test is classed as functional.
Test [9] is filed under the species Cavia porcellus. Nature of the test: In-vitro potency on the isolated guinea pig gallbladder. It is filed as functional.
The species entered for test [10] is Cavia porcellus. Nature of the test: In vitro Functional activity on the isolated guinea pig gallbladder following incubation at 30 uM percent contraction normalized to that for CCK-8; inactive. A digest of the protocol: as §1
Test [11] relates to Mus musculus. Nature of the test: Compound was tested in vivo for Percent Maximal response in mouse gallbladder emptying assay at dose of 1 umol/kg po; ia = Inactive. It is filed as functional, organism-based.
Test [12] concerns Mus musculus. The experiment in a line: Compound was tested in vivo for its activity in mouse gallbladder emptying assay at dose of 1 umol/kg po; ia = Inactive. The test is classed as functional, organism-based.
Test [13] concerns Rattus norvegicus. Nature of the test: Compound was tested in vivo for its Percent Maximal anorectic potency in rats at dose of 0.1 umol/kg ip. It is filed as functional.
The species entered for test [14] is Cavia porcellus. Nature of the test: In vitro potency on the isolated guinea pig gallbladder. It is filed as functional.

For the compound `CC(C)N(C(=O)CN1C(=O)C(NC(=O)Nc2cccc(CO)c2)C(=O)N(c2ccccc2)c2ccccc21)c1ccccc1` (stereo not drawn), the Activity in test [1] turned out to be 90%; in test [2], 85%.
In test [1], `Cc1ccccc1NC(=O)NC1C(=O)N(CC(=O)N(c2ccccc2)C(C)C)c2ccccc2N(c2ccccc2)C1=O` (stereo not drawn) showed an Activity of 34%.
On the same count and under the same terms, the value for `CC(C)N(C(=O)CN1C(=O)C(NC(=O)c2ccccc2)C(=O)N(c2ccccc2)c2ccccc21)c1ccccc1` (stereo not drawn) was 57%.
Usually ED50 stands for the dose at which the effect has come halfway, by size or by number of responders. In general, EC50 refers to the concentration needed to bring the measured effect to its halfway point. Take `CSCC[C@H](NC(=O)[C@H](Cc1ccc(OS(=O)(=O)O)cc1)NC(=O)[C@@H](N)CC(=O)O)C(=O)NCC(=O)N[C@@H](Cc1c[nH]c2ccccc12)C(=O)N[C@@H](CCSC)C(=O)N[C@@H](CC(=O)O)C(=O)N[C@@H](Cc1ccccc1)C(N)=O` [SINCALIDE]: the figures for the Max in test [3], in test [4] and in [7] were 95%, 95% and 100%, respectively. Besides, the results for the ED50 in test [5] and in [8] were 0.027 µmol/kg and 3e-05 µmol/kg, respectively. Besides, the Max entry in [6] was “inactive”. In [9], the EC50 was 0.794 nM.
On to `CC(C)N(C(=O)CN1C(=O)C(NC(=O)Nc2cccc(O)c2)C(=O)N(c2ccccc2)c2ccccc21)c1ccccc1` (stereo not drawn), for which the Activity is recorded as 89% in test [1] and 82% in test [2].
In [1], `Cc1cccc(NC(=O)NC2C(=O)N(CC(=O)N(c3ccccc3)C(C)C)c3ccccc3N(c3ccccc3)C2=O)c1` (stereo not drawn) yielded an Activity of 5%.
`CC(C)N(C(=O)CN1C(=O)C(NC(=O)Nc2cccc(C(N)=O)c2)C(=O)N(c2ccccc2)c2ccccc21)c1ccccc1` (stereo not drawn) returned an Activity in test [1] of 76%.
With `CC(C)N(C(=O)CN1C(=O)C(NC(N)=O)C(=O)N(c2ccccc2)c2ccccc21)c1ccccc1` (stereo not drawn), the result in [10] was inactive.
For the compound `CC(C)N(C(=O)CN1C(=O)C(NC(=O)Nc2cccc(OCC(=O)N3CCOCC3)c2)C(=O)N(c2ccccc2)c2ccccc21)c1ccccc1` (stereo not drawn), the Activity in test [1] stood at 78%.
In the case of `CC(C)N(C(=O)CN1C(=O)C(NC(=O)Nc2cccc(OCC(N)=O)c2)C(=O)N(c2ccccc2)c2ccccc21)c1ccccc1` (stereo not drawn), in test [1], the Activity amounted to 95%.
In test [1], `CC(C)N(C(=O)CN1C(=O)C(NC(=O)Cc2ccccc2)C(=O)N(c2ccccc2)c2ccccc21)c1ccccc1` (stereo not drawn) came in with an Activity of 28%.
Take `CC(C)N(C(=O)CN1C(=O)C(NC(=O)Nc2cccc(NS(=O)(=O)C(F)(F)F)c2)C(=O)N(c2ccccc2)c2ccccc21)c1ccccc1` (stereo not drawn): the Activity in [1] amounted to 89%; in [2], 87%.
With `Cc1ccc(NC(=O)NC2C(=O)N(CC(=O)N(c3ccccc3)C(C)C)c3ccccc3N(c3ccccc3)C2=O)cc1` (stereo not drawn), the Activity in test [1] is 20%.
Still for that read-out and setting: the value for `COc1ccc(NC(=O)NC2C(=O)N(CC(=O)N(c3ccccc3)C(C)C)c3ccccc3N(c3ccccc3)C2=O)cc1` (stereo not drawn) was 38%.
Still for that read-out and setting: the value for `CC(C)NC(=O)NC1C(=O)N(CC(=O)N(c2ccccc2)C(C)C)c2ccccc2N(c2ccccc2)C1=O` (stereo not drawn) was 22%.
In the case of `CC(C)N(C(=O)CN1C(=O)C(NC(=O)Nc2ccc(C(=O)O)cc2)C(=O)N(c2ccccc2)c2ccccc21)c1ccccc1` (stereo not drawn), the Activity in [1] was found to be 14%.
The same measure, in the same setting: the value for `CC(C)N(C(=O)CN1C(=O)C(NC(=O)c2cc3ccccc3o2)C(=O)N(c2ccccc2)c2ccccc21)c1ccccc1` (stereo not drawn) was 35%.
`CC(C)N(C(=O)CN1C(=O)C(NC(=O)Nc2cccc(-c3nn[nH]n3)c2)C(=O)N(c2ccccc2)c2ccccc21)c1ccccc1` (stereo not drawn): the Activity in [1] amounted to 79%; in [2] it was 64%.
`CC(C)N(C(=O)CN1C(=O)C(NC(=O)c2c[nH]c3ccccc23)C(=O)N(c2ccccc2)c2ccccc21)c1ccccc1` (stereo not drawn) showed an Activity in test [1] of 5%.
In the case of `CC(C)N(C(=O)CN1C(=O)C(NC(=O)Nc2cccc(N(C)C)c2)C(=O)N(c2ccccc2)c2ccccc21)c1ccccc1` (stereo not drawn), the figures for the Activity in test [1] and in test [2] were 58% and 29%, respectively.
As to `CC(C)N(C(=O)CN1C(=O)C(NC(=O)c2ccccc2C(=O)O)C(=O)N(c2ccccc2)c2ccccc21)c1ccccc1` (stereo not drawn), the Activity in test [1] stood at 58%.
`CC(C)N(C(=O)CN1C(=O)C(NC(=O)c2ccncc2)C(=O)N(c2ccccc2)c2ccccc21)c1ccccc1` (stereo not drawn): the Activity in test [1] is on record as 43%.
In turn, `CC(C)N(C(=O)CN1C(=O)C(NC(=O)Nc2cccc(OCCN(C)C)c2)C(=O)N(c2ccccc2)c2ccccc21)c1ccccc1` (stereo not drawn) registered an Activity in [1] of 2%.
The same measure, in the same setting: the result for `CC(C)N(C(=O)CN1C(=O)C(NC(=O)Nc2cccc(OCC(=O)N(C)C)c2)C(=O)N(c2ccccc2)c2ccccc21)c1ccccc1` (stereo not drawn) reads 77%; that for `CC(C)N(C(=O)CN1C(=O)C(NC(=O)Nc2cccc(CC(=O)O)c2)C(=O)N(c2ccccc2)c2ccccc21)c1ccccc1` (stereo not drawn), 89%.
With `CC(C)N(C(=O)CN1C(=O)C(NC(=O)Nc2cccc(N)c2)C(=O)N(c2ccccc2)c2ccccc21)c1ccccc1` (stereo not drawn), the Activity worked out at 76% in test [1] and 50% in test [2].
As for `CSc1cccc(NC(=O)NC2C(=O)N(CC(=O)N(c3ccccc3)C(C)C)c3ccccc3N(c3ccccc3)C2=O)c1` (stereo not drawn), the Activity in test [1] amounted to 58%.
With `CC(C)N(C(=O)CN1C(=O)C(NC(=O)NCc2ccccc2)C(=O)N(c2ccccc2)c2ccccc21)c1ccccc1` (stereo not drawn), the Activity in test [1] turned out to be 1%.
Regarding `CC(C)N(C(=O)CN1C(=O)C(NC(=O)N2CCNCC2)C(=O)N(c2ccccc2)c2ccccc21)c1ccccc1` (stereo not drawn), the result in test [10] was inactive.
Turning to `CC(C)N(C(=O)CN1C(=O)C(NC(=O)Nc2ccccc2O)C(=O)N(c2ccccc2)c2ccccc21)c1ccccc1` (stereo not drawn), the Activity in [1] is listed as 16%.
On the same count and under the same terms, the result for `CC(C)N(C(=O)CN1C(=O)C(NC(=O)Nc2cccc(Cl)c2)C(=O)N(c2ccccc2)c2ccccc21)c1ccccc1` (stereo not drawn) reads 7%.
For `COc1cccc(NC(=O)NC2C(=O)N(CC(=O)N(c3ccccc3)C(C)C)c3ccccc3N(c3ccccc3)C2=O)c1` (stereo not drawn), the Activity in test [1] was 78%.
On the same count and under the same terms, the value for `CC(C)N(C(=O)CN1C(=O)C(NC(=O)Nc2cccc(S(C)(=O)=O)c2)C(=O)N(c2ccccc2)c2ccccc21)c1ccccc1` (stereo not drawn) was 53%.
`CC(C)N(C(=O)CN1C(=O)C(NC(=O)Nc2ccccc2)C(=O)N(c2ccccc2)c2ccccc21)c1ccccc1` (stereo not drawn): the values for the Max in test [3], in [7] and in test [13] were 78%, 86% and 96%, respectively. Further, the Max result in [11] and in [6] was “inactive” each time. Moreover, the 50% effect level in test [5] (ED50) was put at a dose of 0.95 µmol/kg. Further, the Activity in test [1] was 86%. Also, the ED50 entry in test [12] was “inactive”. Moreover, the EC50 in [14] is 1260 nM.
In the case of `CC(C)N(C(=O)CN1C(=O)C(NC(=O)c2cccc(C(=O)O)c2)C(=O)N(c2ccccc2)c2ccccc21)c1ccccc1` (stereo not drawn), in test [1], the Activity is given as 56%.
As to `CC(C)N(C(=O)CN1C(=O)C(NC(=O)Nc2cccc(OCC(=O)O)c2)C(=O)N(c2ccccc2)c2ccccc21)c1ccccc1` (stereo not drawn), the Activity was 98% in test [1] and 85% in [2].
In turn, `CC(C)N(C(=O)CN1C(=O)C(NC(=O)c2cccnc2)C(=O)N(c2ccccc2)c2ccccc21)c1ccccc1` (stereo not drawn) displayed an Activity in test [1] of 43%.
